Sequences and labels used below:
B1: Osa-1-4 twister ribozyme (parent)
chain: CCGCCUAACACUGCCAAUGCCGGUCCCAAGCCCGGAUAAAAGUGGAGGGGGCGG

In the RNAGym collection of RNA variant scans (doi:10.1002/anie.201605470) one finds self-cleavage data, which are given here for 167 variants.

In the series the parent is B1. Description: self-cleavage, relative activity (ratio to wild type); higher = more cleavage; co-transcriptional. The method in brief:
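Relative activity is the fraction cleaved divided by that of the wild-type ribozyme. The library came from a DNA template for a 54-nucleotide Oryza sativa twister ribozyme, doped at the 48 positions downstream of the cleavage site with 97 % wild-type base and 1 % of each other base. After 2 h of in vitro transcription at 37 °C with co-transcriptional self-cleavage, the RNA was reverse-transcribed with a template-switching oligonucleotide, amplified by PCR and deep-sequenced, and reads with or without upstream sequence gave the cleavage status.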
In the case of G48U U18C, the self-cleavage was 0.08.
As for A46U C32U, the self-cleavage was 0.05.
In the case of A46U C32G it was 0.05.
In the case of A46U C32A, the self-cleavage came out at 0.03.
In the case of G49C U24A it was 0.03.
As to G49C U24C, the self-cleavage came out at 0.05.
Turning to G49C G53U, the self-cleavage was 0.05.
G49C G53C: the self-cleavage was found to be 0.03.
On to G49C G53A, for which the self-cleavage was determined as 0.06.
The figure for G47A U37C is 0.44; for G47A U37G it is 0.62; for G47A U37A it is 0.28.
In the case of G48U U43A it was 0.05.
In the case of G48U U43G it was 0.04; in that of G48U U43C, 0.05.
Take A46U U18G: the self-cleavage was found to be 0.09.
In the case of A46U U18A it was 0.05.
The figure for A46U U18C is 0.08; for A46U G30U it is 0.02.
As for A46U G30C, the self-cleavage is 0.01.
On to A46U G30A, for which the self-cleavage is 0.02.
In the case of A46U C21U it was 0.06; in that of A46U C21G, 0.02; in that of A46U C21A, 0.07.
The figure for G47A G50C is 0.07.
The figure for G47A G50A is 0.36.
G47A G50U: the self-cleavage was 0.09.
The figure for A46U G35C is 0.05; for A46U G35U it is 0.09; for A46U G35A it is 0.07.
As to G48A G50A, the self-cleavage turned out to be 0.16.
Take G48A G50C: the self-cleavage is 0.09.
Turning to G48A G50U, the self-cleavage was determined as 0.09.
In the case of G47U G53U, the self-cleavage turned out to be 0.1.
In the case of G47U G53C it was 0.06; in that of G47U G53A, 0.18; in that of G48U G53C, 0.06.
Take G48U G53U: the self-cleavage amounted to 0.08.
In the case of G48U G53A it was 0.1.
Consider G49A G51C, for which the self-cleavage is 0.09.
For G49A G51U, the self-cleavage came out at 0.15.
As for G49A G51A, the self-cleavage amounted to 0.33.
Consider A46U G50U, for which the self-cleavage worked out at 0.09.
In the case of A46U G50A it was 0.08.
In the case of A46U G50C it was 0.07; in that of G48A U43C, 0.06; in that of G48A U43A, 0.06.
Consider G48A U43G, for which the self-cleavage was 0.06.
In the case of A46U G51A, the self-cleavage came out at 0.09.
With A46U G51C, the self-cleavage worked out at 0.05.
The figure for A46U G51U is 0.06; for G49A U43G it is 0.08.
For G49A U43C, the self-cleavage came to 0.07.
As for G49A U43A, the self-cleavage was 0.08.
As to G49C G50C, the self-cleavage came out at 0.17.
As to G49C G50U, the self-cleavage is 0.14.
As to G49C G50A, the self-cleavage turned out to be 0.2.
The figure for G47A U24A is 0.04; for G47A U24C it is 0.04.
In the case of G47A U24G it was 0.02.
In the case of G47A G54U it was 0.34; in that of G47A G54A, 0.18.
For G47A G54C, the self-cleavage stood at 0.15.
The figure for G47C G50U is 0.07; for G47C G50C it is 0.08.
In the case of G47C G50A it was 0.13; in that of A46U U12G, 0.07; in that of A46U U12C, 0.06.
The figure for A46U U12A is 0.07.
Take A46U C33G: the self-cleavage worked out at 0.03.
In the case of A46U C33A it was 0.05; in that of A46U C33U, 0.06.
Regarding G47A G53U, the self-cleavage came out at 0.08.
As to G47A G53A, the self-cleavage is 0.13.
For G47A G53C, the self-cleavage was 0.06.
The figure for G47A U12C is 0.07; for G47A U12A it is 0.08.
In the case of G47A U12G it was 0.06; in that of A46U G22A, 0.09.
On to A46U G22U, for which the self-cleavage amounted to 0.06.
On to A46U G22C, for which the self-cleavage turned out to be 0.03.
The figure for G49A U37A is 0.13.
Take G49A U37C: the self-cleavage stood at 0.19.
The figure for G49A U37G is 0.27; for G48C G53C it is 0.05; for G48C G53A it is 0.09.
G48C G53U: the self-cleavage is 0.07.
G47U G50A: the self-cleavage was 0.19.
On to G47U G50U, for which the self-cleavage is 0.1.
Take G47U G50C: the self-cleavage was found to be 0.07.
In the case of G48C G51U it was 0.06; in that of G48C G51A, 0.11; in that of G48C G51C, 0.04.
A46U G47C: the self-cleavage amounted to 0.04.
The figure for A46U G47A is 0.06; for A46U G47U it is 0.05; for G47U G54A it is 0.28.
In the case of G47U G54C it was 0.32; in that of G47U G54U, 0.46; in that of A46U G13C, 0.02.
In the case of A46U G13A it was 0.03.
As to A46U G13U, the self-cleavage is 0.01.
The figure for G48U G54A is 0.11; for G48U G54U it is 0.34; for G48U G54C it is 0.1.
Turning to G49A, the self-cleavage worked out at 0.26.
Consider G49C, for which the self-cleavage stood at 0.07.
In the case of G48U G49A it was 0.04.
The figure for G48U G49C is 0.03.
With G48U G49U, the self-cleavage is 0.05.
In the case of A46U G44U it was 0.07.
In the case of A46U G44A, the self-cleavage amounted to 0.07.
Take A46U G44C: the self-cleavage was determined as 0.06.
With G48A U12A, the self-cleavage came to 0.07.
In the case of G48A U12C it was 0.04.
As to G48A U12G, the self-cleavage is 0.04.
As to G47A U18C, the self-cleavage is 0.22.
In the case of G47A U18A it was 0.33; in that of G47A U18G, 0.56.
In the case of G48C U37G it was 0.16; in that of G48C U37C, 0.1.
The figure for G48C U37A is 0.08; for A46U G23C it is 0.02; for A46U G23A it is 0.06.
Consider A46U G23U, for which the self-cleavage is 0.03.
As to G47C U12G, the self-cleavage worked out at 0.06.
The figure for G47C U12C is 0.05; for G47C U12A it is 0.06; for G49C U12A it is 0.08.
In the case of G49C U12C it was 0.04.
The figure for G49C U12G is 0.06.
Consider A46U U37G, for which the self-cleavage was found to be 0.11.
In the case of A46U U37A, the self-cleavage worked out at 0.05.
For A46U U37C, the self-cleavage was 0.09.
With G48A U24A, the self-cleavage was 0.05.
For the variant G48A U24C, the self-cleavage was 0.04.
The figure for G48A U24G is 0.01; for G48C U43A it is 0.08.
On to G48C U43C, for which the self-cleavage is 0.07.
On to G48C U43G, for which the self-cleavage came out at 0.07.
On to G47C G49A, for which the self-cleavage is 0.05.
The figure for G47C G49U is 0.03; for G47C G49C it is 0.06.
As to G49A U12A, the self-cleavage was 0.08.
The figure for G49A U12G is 0.06.
On to G49A U12C, for which the self-cleavage was 0.05.
Consider G47C G53U, for which the self-cleavage came out at 0.08.
The figure for G47C G53A is 0.1.
The figure for G47C G53C is 0.06; for G49A U18G it is 0.29.
The figure for G49A U18A is 0.16; for G49A U18C it is 0.16; for G48A U18G it is 0.13.
For the variant G48A U18C, the self-cleavage was 0.1.
As to G48A U18A, the self-cleavage turned out to be 0.09.
In the case of G47A U43C it was 0.09; in that of G47A U43A, 0.11.
The figure for G47A U43G is 0.1.
As for G48A U37G, the self-cleavage turned out to be 0.16.
As for G48A U37C, the self-cleavage is 0.11.
As to G48A U37A, the self-cleavage worked out at 0.06.
Consider G47C G54U, for which the self-cleavage was found to be 0.24.
The figure for G47C G54C is 0.13; for G47C G54A it is 0.14; for G48C G49C it is 0.07.
For the variant G48C G49U, the self-cleavage stood at 0.04.
The figure for G48C G49A is 0.05.
